In general, IC50 refers to the concentration at which inhibition is half-maximal. A low value points to greater potency in that assay. As a reminder, the MIC is the least concentration at which growth counts as inhibited.

Converted amounts (≈) assume the structure as drawn. The source made the active and inactive calls. No cut-off for these calls is given here.

Assay [1] has as its system L929. Description: Cytotoxicity against mouse L929 cells incubated for 5 days by MTT assay. It is filed as cell-based. The settings on record: L929, 120 h. An outline of the steps:
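L929 mouse fibroblasts were grown in EBM-2 with 10% FBS at 37 °C under 10% CO₂. Serial dilutions from a 1 mg/mL MeOH stock were added to cell suspension (50 000/mL) and incubated 5 days. Read-out was MTT with absorbance at 590 nm. IC₅₀ (50% growth inhibition versus control) was taken from dose−response curves; methanol was the negative control.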
In general terms: Tetrazolium assays rely on reduction of a dye to a coloured formazan, in cell work by metabolically active cells.

Assay [2] has as its system Pseudomonas aeruginosa. Description: Antimicrobial activity against Pseudomonas aeruginosa DSM50071 assessed as inhibition of microbial growth up to 67 ug/ml incubated for 24 to 48 hrs by serial dilution assay. It is filed as functional, organism-based. An outline of the steps: (§1)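 Broth microdilution in EBS medium (peptone, glucose, meat and yeast extract, 50 mM HEPES, pH 7.0). A 1 mg/mL MeOH stock was dried in the first row, then pathogen diluted 1:100 in medium was added and serially diluted 1:1 (66.7 to 0.1 μg/mL tested). Plates were shaken at 600 rpm, 30 °C, for 24−48 h. MIC is the lowest concentration preventing visible growth; blank wells served as negative control.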

The test system of assay [3] is Staphylococcus aureus. Description: Antimicrobial activity against Staphylococcus aureus DSM346 assessed as inhibition of microbial growth incubated for 24 to 48 hrs by serial dilution assay. It is filed as functional. An outline of the steps:
as §1

Assay [4] relates to Escherichia coli. Description: Antimicrobial activity against Escherichia coli DSM1116 assessed as inhibition of microbial growth up to 67 ug/ml incubated for 24 to 48 hrs by serial dilution assay. It is filed as functional, organism-based. An outline of the steps:
as §1

The test system of assay [5] is Schizosaccharomyces pombe. Description: Antimicrobial activity against Schizosaccharomyces pombe DSM70572 assessed as inhibition of microbial growth up to 67 ug/ml incubated for 24 to 48 hrs by serial dilution assay. It is filed as functional, organism-based. An outline of the steps: (§2)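 Yeasts and fungi were tested by serial dilution in MYC medium (1.0% phytone peptone, 1.0% glucose, 50 mM HEPES, pH 7.0). Compound from a 1 mg/mL MeOH stock was dried in row A, then inoculum at 1:100 in medium was added and diluted 1:1 down the plate (66.7 to 0.1 μg/mL). Incubation was 30 °C, 600 rpm shaking, 24−48 h. MIC is the lowest concentration with no visible growth.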

Assay [6] concerns Candida albicans. Description: Antimicrobial activity against Candida albicans DSM1665 assessed as inhibition of microbial growth up to 67 ug/ml incubated for 24 to 48 hrs by serial dilution assay. It is filed as functional, organism-based. An outline of the steps:
as §2

Assay [7] relates to Chromobacterium violaceum. Description: Antimicrobial activity against Chromobacterium violaceum DSM30191 assessed as inhibition of microbial growth up to 67 ug/ml incubated for 24 to 48 hrs by serial dilution assay. It is filed as functional, organism-based. Summed up: as §1
In assay [8] the test system is Mucor hiemalis. Description: Antimicrobial activity against Mucor hiemalis DSM2656 […] assessed as inhibition of microbial growth incubated for 24 to 48 hrs by serial dilution assay. It is filed as functional. Summed up:
as §2

The test system of assay [9] is Bacillus subtilis. In words: Antimicrobial activity against Bacillus subtilis DSM10 assessed as inhibition of microbial growth incubated for 24 to 48 hrs by serial dilution assay. It is filed as functional. Summed up:
as §1

Assay [10] deals with Micrococcus luteus. Description: Antimicrobial activity against Micrococcus luteus DSM1790 assessed as inhibition of microbial growth up to 67 ug/ml incubated for 24 to 48 hrs by serial dilution assay. It is filed as functional, organism-based. Summed up: as §1
Assay [11] relates to Wickerhamomyces anomalus. In words: Antimicrobial activity against Pichia anomala DSM6766 assessed as inhibition of microbial growth up to 67 ug/ml incubated for 24 to 48 hrs by serial dilution assay. It is filed as functional, organism-based. Summed up:
as §2

Assay [12] deals with Staphylococcus aureus. In words: Antimicrobial activity against Staphylococcus aureus DSM346 assessed as inhibition of microbial growth up to 67 ug/ml incubated for 24 to 48 hrs by serial dilution assay. It is filed as functional, organism-based. Summed up: as §1
The test system of assay [13] is Mucor hiemalis. Description: Antimicrobial activity against Mucor hiemalis DSM2656 […] assessed as inhibition of microbial growth up to 67 ug/ml incubated for 24 to 48 hrs by serial dilution assay. It is filed as functional, organism-based. An outline of the steps: as §2
Assay [14] deals with Bacillus subtilis. Description: Antimicrobial activity against Bacillus subtilis DSM10 assessed as inhibition of microbial growth up to 67 ug/ml incubated for 24 to 48 hrs by serial dilution assay. It is filed as functional, organism-based. An outline of the steps: as §1
The test system of assay [15] is Pseudomonas aeruginosa. Description: Antimicrobial activity against Pseudomonas aeruginosa DSM50071 assessed as inhibition of microbial growth incubated for 24 to 48 hrs by serial dilution assay. It is filed as functional, organism-based. Summed up: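 Broth serial dilution in EBS medium (0.5% peptone, 0.5% glucose, 0.1% meat extract, 0.1% yeast extract, 50 mM HEPES, pH 7.0). Compound stock (1 mg/mL in MeOH) was dried in the first row, then the bacterium was added as a 1:100 inoculum:medium mix. Twofold dilutions covered 66.7 to 0.1 μg/mL. Plates were shaken at 600 rpm, 30 °C, for 24–48 h. MIC was the lowest concentration with no visible growth.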

In assay [16] the test system is Schizosaccharomyces pombe. Description: Antimicrobial activity against Schizosaccharomyces pombe DSM70572 assessed as inhibition of microbial growth incubated for 24 to 48 hrs by serial dilution assay. It is filed as functional, organism-based. Summed up: (§3)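 Broth serial dilution in MYC medium (1.0% phytone peptone, 1.0% glucose, 50 mM HEPES, pH 7.0). Compound stock (1 mg/mL in MeOH) was dried in the first row, then the yeast was added as a 1:100 inoculum:medium mix. Twofold serial dilutions covered 66.7 to 0.1 μg/mL. Plates were shaken at 600 rpm, 30 °C, for 24–48 h. MIC was the lowest concentration with no visible growth. Blank wells served as negative controls.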

Assay [17] deals with Wickerhamomyces anomalus. Description: Antimicrobial activity against Pichia anomala DSM6766 assessed as inhibition of microbial growth incubated for 24 to 48 hrs by serial dilution assay. It is filed as functional, organism-based. An outline of the steps:
as §3

Assay [18] concerns Candida albicans. In words: Antimicrobial activity against Candida albicans DSM1665 assessed as inhibition of microbial growth incubated for 24 to 48 hrs by serial dilution assay. It is filed as functional, organism-based. Summed up:
as §3

For assay [19], the system named is Micrococcus luteus. In words: Antimicrobial activity against Micrococcus luteus DSM1790 assessed as inhibition of microbial growth incubated for 24 to 48 hrs by serial dilution assay. It is filed as functional. An outline of the steps: as §1
Assay [20] concerns Chromobacterium violaceum. In words: Antimicrobial activity against Chromobacterium violaceum DSM30191 assessed as inhibition of microbial growth incubated for 24 to 48 hrs by serial dilution assay. It is filed as functional. Summed up:
as §1

Assay [21] deals with Escherichia coli. Description: Antimicrobial activity against Escherichia coli DSM1116 assessed as inhibition of microbial growth incubated for 24 to 48 hrs by serial dilution assay. It is filed as functional. Summed up: as §1

In [1], `CC1(C)CCC[C@]1(C)c1ccc(C(=O)OCC[C@@](C)(O)CC(=O)O)cc1` had an IC50 greater than 10 µg/mL. Further, the inhibition entry in [2], in assay [4], in assay [5], in assay [6], in [7] and in [10] was “inactive” in each case. The inhibition result in assay [11] was “inactive”. In addition, the MIC in [3], in assay [8] and in assay [9] was 67 µg/mL each time.
Turning to `CC1(C)CC(=O)C[C@]1(C)C1=CC=C(C(=O)OCC[C@@](C)(O)CC(=O)O)CC1`, the IC50 in assay [1] is greater than 10 µg/mL. For the same molecule, the inhibition entry in assay [2], in [4], in assay [5], in assay [6], in assay [12] and in [7] was “inactive” each time. Besides, the inhibition result in assay [13], in assay [10], in assay [14] and in assay [11] was “inactive” throughout.
In [1], `CC1(C)CCC[C@]1(C)c1ccc(C(=O)O)cc1` gave an IC50 greater than 10 µg/mL. Besides, the inhibition result in [2], in [4], in assay [5], in assay [6], in assay [12] and in assay [7] was “inactive” each time. For the same molecule, the inhibition entry in assay [10], in assay [14] and in assay [11] was “inactive” throughout. In addition, the MIC in [8] amounted to 67 µg/mL.
With GENTAMICIN, the MIC in assay [15] is 42 µg/mL.
As to `CC1(C)CC[C@@H](O)[C@]1(C)c1ccc(C(=O)OCC[C@@](C)(O)CC(=O)O)cc1`, the IC50 in assay [1] was determined as 2.8 µg/mL (≈ 7.4 µM). For the same molecule, the inhibition result in [2], in [4], in [5], in assay [6], in [7] and in assay [13] was “inactive” in each case. In addition, the inhibition result in [10], in assay [14] and in [11] was “inactive” in each case. The MIC in assay [3] stood at 67 µg/mL.
As to `CC1(C)[C@@H](O)C(=O)C[C@]1(C)c1ccc(C(=O)O)cc1`, the IC50 in [1] is greater than 10 µg/mL. In addition, the inhibition result in [2], in [4], in [5], in assay [6], in [12] and in [7] was “inactive” throughout. Further, the inhibition result in assay [13], in assay [10], in assay [14] and in assay [11] was “inactive” throughout.
For the molecule `CC(O)(COC(=O)c1ccc([C@@]2(C)C[C@H](O)CC2(C)C)cc1)C(=O)O` (some centres not stated), the IC50 in assay [1] is greater than 10 µg/mL. For the same molecule, the inhibition entry in [2], in assay [4], in assay [5], in [6], in assay [7] and in [13] was “inactive” in each case. The inhibition entry in [10], in [14] and in assay [11] was “inactive” in each case. In assay [3], the MIC stood at 67 µg/mL.
In the case of NYSTATIN, the MIC in assay [16] amounted to 33.3 µg/mL; in assay [8], 67 µg/mL; in [17] it was 33.3 µg/mL; in assay [18] it was 67 µg/mL.
In the case of `CC1(C)CC(=O)C[C@]1(C)c1ccc(C(=O)OCC[C@@](C)(O)CC(=O)O)cc1`, the IC50 in [1] was greater than 10 µg/mL. The inhibition result in assay [2], in assay [4], in [5], in assay [6], in assay [12] and in assay [7] was “inactive” throughout. The inhibition result in assay [13], in assay [10], in [14] and in assay [11] was “inactive” throughout.
As to `CN(C)[C@@H]1C(O)=C(C(N)=O)C(=O)[C@@]2(O)C(O)=C3C(=O)c4c(O)cccc4[C@@](C)(O)[C@H]3[C@H](O)[C@@H]12.Cl` [OXYTETRACYCLINE HYDROCHLORIDE], the minimum inhibitory concentration (MIC) in assay [3] is 0.21 µg/mL; in assay [19] it was 0.42 µg/mL; in assay [20], 0.83 µg/mL; in assay [9], 0.83 µg/mL; in assay [21], 0.83 µg/mL.

Values taken from ChEMBL document CHEMBL3580532, “Deconins A-E: Cuparenic and Mevalonic or Propionic Acid Conjugates from the Basidiomycete Deconica sp. 471” (J Nat Prod, 2015).
